Two compounds from ChEMBL document CHEMBL3763085, “Optimization of tetrahydronaphthalene inhibitors of Raf with selectivity over hERG” (Bioorg Med Chem Lett, 2016) can be followed below.

The term bioavailability denotes dose-corrected exposure relative to a reference, in per cent. Lower therefore signals little systemic uptake. The term clearance denotes the rate of elimination divided by the concentration. Low readings indicate inefficient removal, high ones efficient removal. By AUC is commonly meant the area under the concentration-time curve, a measure of exposure. Low readings indicate less exposure, high ones more exposure.

Common to all, as to assay type: ADME, organism-based
The nature of series [1]: Oral bioavailability in Sprague-Dawley rat at 10 mg/kg. The note with it: in vivo. An outline of the steps:
(§1)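 Male SD rats were dosed orally at 10 mg/kg in 10% 2-hydroxypropyl-beta-cyclodextrin.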

Series [2] can be described thus: Volume of distribution at steady state in Sprague-Dawley rat at 1 mg/kg, iv. The conditions noted are these: in vivo, read-out: Vdss. The gist of the method:
(§2)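 Male SD rats received 1 mg/kg intravenously. The vehicle was 10% 2-hydroxypropyl-beta-cyclodextrin or ethanol/PEG400/N,N-dimethylacetamide/water 1:4:1:4 (by volume), depending on compound. Plasma clearance (L/h/kg) and steady-state volume of distribution (L/kg) were derived.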

Series [3] is described as follows: Plasma clearance in Sprague-Dawley rat at 1 mg/kg, iv. An outline of the steps: as §2
Series [4] in a line: AUC in Sprague-Dawley rat at 10 mg/kg, po. The conditions noted are these: in vivo. An outline of the steps: as §1

`CN(C)Cc1cc(C(=O)N[C@@H]2CCc3ccc(Oc4ccnc5c4CCC(=O)N5)cc3C2)cc(C(F)(F)F)c1.Cl.Cl`: in series [1], the bioavailability worked out at 100%. For the same compound, the Vd in series [2] turned out to be 0.75 L/kg. The compound further showed a clearance in series [3] of 3.83 mL/min/kg. Also, the AUC in series [4] amounted to 98.6 µM·h.

Consider `Cl.Cn1cc(-c2cc(C(=O)N[C@@H]3CCc4ccc(Oc5ccnc6c5CCC(=O)N6)cc4C3)cc(C(F)(F)F)c2)cn1`, for which the bioavailability in series [1] stood at 54%. Moreover, in series [2], the Vd was 0.41 L/kg. In series [3], the clearance was 1.33 mL/min/kg. The compound also came in with an AUC in series [4] of 126 µM·h.
